Broadly, the IC50 is the concentration at which inhibition is half-maximal. Low values mean inhibition by little substance, high ones a need for much substance.

For 3 compounds, inhibition and IC50 results are on record in ChEMBL document CHEMBL1817650, “Fragment-based drug design and drug repositioning using multiple ligand simultaneous docking (MLSD): identifying celecoxib and template compounds as novel inhibitors of signal transducer and activator of transcription 3 (STAT3)” (J Med Chem, 2011).

In experiment [1] the test system is HCT-116. Kind of experiment: Inhibition of STAT3 protein expression in COX2-negative human HCT116 cells at 10 to 50 uM after 24 hrs by Western blot analysis.
Experiment [2] concerns the target Signal transducer and activator of transcription 3 (Homo sapiens) (UniProt P40763). Description: Inhibition of STAT3 SH2 domain phosphorylation at Tyr705 in COX2-negative human HCT116 cells after 24 hrs by Western blot analysis. To be noted: HCT-116. For orientation: Immunoblotting shows a protein as a band on a membrane.
The subject of experiment [3] is HCT-116. Description: Anticancer activity against human HCT116 cells after 72 hrs by MTT assay. To be noted: HCT-116, 72 h. It is filed as functional, cell-based. Put shortly:
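HCT-116 cells, 3,000 per well, given escalating concentrations (5–160 μM or 1–75 μM depending on compound) in triplicate with 10% FBS. Incubation was 72 h at 37°C, then MTT viability read-out at 595 nm absorbance. IC50 was derived by curve fitting.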
Background: Tetrazolium dyes change colour on reduction, which living cells bring about.

The target in experiment [4] is Signal transducer and activator of transcription 1 (Homo sapiens) (UniProt P42224). Kind of experiment: Inhibition of interferon gamma induced STAT1 phosphorylation in human PANC1 cells at […] pretreated 2 hrs prior to interferon-gamma challenge measured after 30. To be noted: PANC-1.
The target of experiment [5] is Signal transducer and activator of transcription 3 (Homo sapiens) (UniProt P40763). Description: Inhibition of IL-6-induced STAT3 phosphorylation in human PANC1 cells at 25 to 50 µM pretreated 2 hrs prior to IL-6 challenge measured after 30 mins. It is filed as cell-based. To be noted: PANC-1. Put shortly: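 PANC-1 cells were serum-starved for 24 h, then pretreated with 25 or 50 μM compound for 2 h. They were then stimulated with IL-6 at 50 ng/ml for 30 min, and STAT3 phosphorylation was assessed.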

The structures appear in SMILES notation. The source made the active and inactive calls. The calls are words filed in the database; no cut-off is given here.

Sequence of Signal transducer and activator of transcription 3 (Homo sapiens) (P40763 whole entry, the tested form may be a part): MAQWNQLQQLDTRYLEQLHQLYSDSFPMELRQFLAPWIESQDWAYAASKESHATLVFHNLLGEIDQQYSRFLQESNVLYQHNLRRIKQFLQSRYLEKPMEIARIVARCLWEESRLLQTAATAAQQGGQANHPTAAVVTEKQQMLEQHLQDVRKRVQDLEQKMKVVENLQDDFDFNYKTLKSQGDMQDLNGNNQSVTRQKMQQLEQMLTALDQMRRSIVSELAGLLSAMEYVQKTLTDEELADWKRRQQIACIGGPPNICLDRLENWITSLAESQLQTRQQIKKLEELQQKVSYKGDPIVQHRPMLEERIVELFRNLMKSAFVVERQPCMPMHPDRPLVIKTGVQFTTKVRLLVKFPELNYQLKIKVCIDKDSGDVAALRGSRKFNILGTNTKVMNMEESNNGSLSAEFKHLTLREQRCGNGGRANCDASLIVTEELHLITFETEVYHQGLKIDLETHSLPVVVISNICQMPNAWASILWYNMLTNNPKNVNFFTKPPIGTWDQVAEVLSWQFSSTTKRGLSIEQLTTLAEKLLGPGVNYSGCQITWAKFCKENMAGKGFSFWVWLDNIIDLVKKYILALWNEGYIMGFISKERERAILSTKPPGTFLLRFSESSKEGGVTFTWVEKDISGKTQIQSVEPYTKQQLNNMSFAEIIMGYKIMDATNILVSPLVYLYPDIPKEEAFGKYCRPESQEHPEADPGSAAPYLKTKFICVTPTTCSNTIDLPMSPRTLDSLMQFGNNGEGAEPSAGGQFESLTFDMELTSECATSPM
Sequence of Signal transducer and activator of transcription 1 (Homo sapiens) (P42224 whole entry, looked up): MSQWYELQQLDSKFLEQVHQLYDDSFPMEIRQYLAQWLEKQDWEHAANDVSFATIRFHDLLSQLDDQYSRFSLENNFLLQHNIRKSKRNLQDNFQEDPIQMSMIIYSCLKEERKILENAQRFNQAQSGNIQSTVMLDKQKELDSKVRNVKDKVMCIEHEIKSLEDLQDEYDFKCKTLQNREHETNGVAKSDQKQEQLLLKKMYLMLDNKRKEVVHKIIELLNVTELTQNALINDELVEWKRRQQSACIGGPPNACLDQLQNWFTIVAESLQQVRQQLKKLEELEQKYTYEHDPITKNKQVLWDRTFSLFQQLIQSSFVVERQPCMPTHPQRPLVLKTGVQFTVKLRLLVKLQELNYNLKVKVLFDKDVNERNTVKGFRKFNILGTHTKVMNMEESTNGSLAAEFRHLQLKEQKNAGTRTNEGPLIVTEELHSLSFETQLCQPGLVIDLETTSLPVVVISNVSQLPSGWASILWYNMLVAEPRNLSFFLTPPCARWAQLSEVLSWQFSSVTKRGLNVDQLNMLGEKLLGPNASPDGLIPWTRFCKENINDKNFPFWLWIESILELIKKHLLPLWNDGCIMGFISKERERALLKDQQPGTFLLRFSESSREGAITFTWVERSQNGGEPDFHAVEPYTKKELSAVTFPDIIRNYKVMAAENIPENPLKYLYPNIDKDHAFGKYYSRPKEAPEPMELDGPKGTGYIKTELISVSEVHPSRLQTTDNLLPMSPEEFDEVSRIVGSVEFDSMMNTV

For the compound `NS(=O)(=O)c1ccc(-n2nc(C(=O)NN3CCCCC3)cc2-c2ccc(-c3ccccc3)cc2)cc1`, the inhibition result in the experiment with HCT-116 [1] was “inactive”. Besides, in experiment [2], the inhibition entry is “Dose-dependent effect”. In the experiment on HCT-116 [3], the IC50 was found to be 10.1 µM.

Regarding `Cc1ccc(-c2cc(C(F)(F)F)nn2-c2ccc(S(N)(=O)=O)cc2)cc1` [CELECOXIB], the inhibition entry (in experiment [4]; in the experiment with HCT-116 [1]) was “inactive” throughout. In experiment [5], the inhibition entry was “Active”. Besides, the inhibition entry in experiment [2] was “Dose-dependent effect”. The same compound registered a half-inhibitory concentration (IC50) with HCT-116 [3] of 43.3 µM.

For `Cc1ccc(Cc2cc(-c3ccc(Br)cc3)n(-c3ccc(S(N)(=O)=O)cc3)n2)cc1`, the inhibition result in the experiment on HCT-116 [1] is “inactive”. The inhibition result in experiment [2] is “Dose-dependent effect”. Besides, 9.7 µM corresponded to half-maximal inhibition in the experiment on HCT-116 [3] (IC50).
